According to ChEMBL document CHEMBL4689842, “EUbOPEN Chemogenomics Library wave 1” (2021):
Where “and” joins values, the source holds several entries; their conditions need not be identical. Identical values can stand only once.

System: U2OS
Test: Multiplex assay against U2OS
Type: toxicity, cell-based
Conditions: human
Procedure, shortened: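 Compound was added to live cells that had been stained at seeding with Hoechst33342, BioTracker Green Microtubule Cytoskeleton Dye, MitoTracker Red and Annexin V Alexa Fluor 680, and imaging followed on a CQ1 microscope at 37°C and 5% CO2. CellPathfinder machine-learning gating divided cells into Hoechst high-intensity objects or normal cells, normal cells into healthy, pyknosed or fragmented nuclei, and pyknosed cells into mitotic or apoptotic. Tubulin, mitochondrial-mass and membrane-permeability phenotypes are per cents of healthy-nucleus cells.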

[1] = 12 h, 1 µM, compound concentration 1 uM, replicate 1
[2] = 12 h, 1 µM, compound concentration 1 uM, replicate 2
[3] = 12 h, 10 µM, compound concentration 10 uM, replicate 1
[4] = 12 h, 10 µM, compound concentration 10 uM, replicate 2
[5] = 24 h, 1 µM, compound concentration 1 uM, replicate 1
[6] = 24 h, 1 µM, compound concentration 1 uM, replicate 2
[7] = 24 h, 10 µM, compound concentration 10 uM, replicate 1
[8] = 24 h, 10 µM, compound concentration 10 uM, replicate 2
[9] = 48 h, 10 µM, compound concentration 10 uM, replicate 1
[10] = 48 h, 10 µM, compound concentration 10 uM, replicate 2

## CCN(CC)CCCCNc1ncc2cc(-c3cc(OC)cc(OC)c3)c(NC(=O)NC(C)(C)C)nc2n1 [PD-173074]
[1]
  Population Apoptotic (%): 53%
  Population Fragmented Nuclei (%): 27%
  Population Healthy Nuclei (%): 4%
  Population Hoechst High Intensity Objects (%): 56%
  Population Membrane Permeable-Phenotype (%): 66%
  Population Mitochondria Different-Phenotype (%): 16%
  Population Mitotic Cells (%): 46%
  Population Normal (%): 43%
  Population Pyknosed Nuclei (%): 67%
  Population Tubulin-Different-Phenotype (%): 33%
  Total Cell Count: 280
[2]
  Population Apoptotic (%): 54%
  Population Fragmented Nuclei (%): 31%
  Population Healthy Nuclei (%): 11%
  Population Hoechst High Intensity Objects (%): 55%
  Population Membrane Permeable-Phenotype (%): 64%
  Population Mitochondria Different-Phenotype (%): 29%
  Population Mitotic Cells (%): 45%
  Population Normal (%): 44%
  Population Pyknosed Nuclei (%): 57%
  Population Tubulin-Different-Phenotype (%): 47%
  Total Cell Count: 186
[3]
  Population Fragmented Nuclei (%): 20%
  Population Healthy Nuclei (%): 52%
  Population Hoechst High Intensity Objects (%): 19%
  Population Membrane Permeable-Phenotype (%): 39%
  Population Mitochondria Different-Phenotype (%): 27%
  Population Normal (%): 80%
  Population Pyknosed Nuclei (%): 26%
  Population Tubulin-Different-Phenotype (%): 92%
  Total Cell Count: 206
[4]
  Population Apoptotic (%): 21%
  Population Fragmented Nuclei (%): 33%
  Population Healthy Nuclei (%): 34%
  Population Hoechst High Intensity Objects (%): 30%
  Population Membrane Permeable-Phenotype (%): 37%
  Population Mitochondria Different-Phenotype (%): 51%
  Population Mitotic Cells (%): 78%
  Population Normal (%): 69%
  Population Pyknosed Nuclei (%): 31%
  Population Tubulin-Different-Phenotype (%): 73%
  Total Cell Count: 129
[5]
  Population Apoptotic (%): 70%
  Population Fragmented Nuclei (%): 17%
  Population Healthy Nuclei (%): 8%
  Population Hoechst High Intensity Objects (%): 60%
  Population Membrane Permeable-Phenotype (%): 71%
  Population Mitochondria Different-Phenotype (%): 28%
  Population Mitotic Cells (%): 29%
  Population Normal (%): 39%
  Population Pyknosed Nuclei (%): 74%
  Population Tubulin-Different-Phenotype (%): 57%
  Total Cell Count: 298
[6]
  Population Apoptotic (%): 71%
  Population Fragmented Nuclei (%): 30%
  Population Healthy Nuclei (%): 15%
  Population Hoechst High Intensity Objects (%): 63%
  Population Membrane Permeable-Phenotype (%): 84%
  Population Mitochondria Different-Phenotype (%): 38%
  Population Mitotic Cells (%): 28%
  Population Normal (%): 36%
  Population Pyknosed Nuclei (%): 53%
  Population Tubulin-Different-Phenotype (%): 69%
  Total Cell Count: 168
[7]
  Population Apoptotic (%): 35%
  Population Fragmented Nuclei (%): 16%
  Population Healthy Nuclei (%): 54%
  Population Hoechst High Intensity Objects (%): 17%
  Population Membrane Permeable-Phenotype (%): 20%
  Population Mitochondria Different-Phenotype (%): 48%
  Population Mitotic Cells (%): 64%
  Population Normal (%): 82%
  Population Pyknosed Nuclei (%): 29%
  Population Tubulin-Different-Phenotype (%): 74%
  Total Cell Count: 202
[8]
  Population Apoptotic (%): 45%
  Population Fragmented Nuclei (%): 26%
  Population Healthy Nuclei (%): 33%
  Population Hoechst High Intensity Objects (%): 21%
  Population Membrane Permeable-Phenotype (%): 18%
  Population Mitochondria Different-Phenotype (%): 52%
  Population Mitotic Cells (%): 54%
  Population Normal (%): 78%
  Population Pyknosed Nuclei (%): 40%
  Population Tubulin-Different-Phenotype (%): 59%
  Total Cell Count: 113

## CCn1c(=O)c(-c2ccc(Cl)cc2Cl)cc2cnc(Nc3ccc(N4CCNCC4)c(F)c3)nc21
[3]
  Population Apoptotic (%): 97% and 89% and 38%
  Population Normal (%): 31% and 45% and 92%
  Total Cell Count: 204 and 465 and 202
[4]
  Population Apoptotic (%): 100% and 88% and 46%
  Population Fragmented Nuclei (%): 44% and 21% and 19%
  Population Membrane Permeable-Phenotype (%): 71% and 78%
  Population Normal (%): 50% and 40% and 80%
  Total Cell Count: 206 and 130 and 83
[7]
  Population Apoptotic (%): 87% and 91% and 60%
  Population Fragmented Nuclei (%): 22% and 8%
  Population Normal (%): 40% and 34% and 89%
  Population Pyknosed Nuclei (%): 50% and 40% and 25%
  Total Cell Count: 436 and 206 and 232
[8]
  Population Apoptotic (%): 100% and 53%
  Population Fragmented Nuclei (%): 41% and 39%
  Population Healthy Nuclei (%): 31% and 45% and 50%
  Population Pyknosed Nuclei (%): 26% and 15% and 27%
  Population Tubulin-Different-Phenotype (%): 84% and 86% and 29%
  Total Cell Count: 225 and 118 and 97
[9]
  Population Apoptotic (%): 90%
  Population Fragmented Nuclei (%): 48%
  Population Healthy Nuclei (%): 10%
  Population Hoechst High Intensity Objects (%): 59%
  Population Membrane Permeable-Phenotype (%): 75%
  Population Mitochondria Different-Phenotype (%): 62%
  Population Mitotic Cells (%): 9%
  Population Normal (%): 40%
  Population Pyknosed Nuclei (%): 41%
  Population Tubulin-Different-Phenotype (%): 75%
  Total Cell Count: 620
[10]
  Population Apoptotic (%): 100%
  Population Fragmented Nuclei (%): 43%
  Population Healthy Nuclei (%): 26%
  Population Hoechst High Intensity Objects (%): 56%
  Population Membrane Permeable-Phenotype (%): 100%
  Population Mitochondria Different-Phenotype (%): 91%
  Population Mitotic Cells (%): 0%
  Population Normal (%): 43%
  Population Pyknosed Nuclei (%): 30%
  Population Tubulin-Different-Phenotype (%): 91%
  Total Cell Count: 227
